The full list was thinned out, with hits kept by preference.
Redox H2O2 prof: compounds producing H2O2 with reducing agent – biochemical, NIH compound library profiling, artefact control for MLSCN library redox annotation, primary screen; DTT-dependent redox cycling H2O2, phenol red/HRP absorbance; 100% = 100 µM peroxide control, 0% = buffer; activation, % at 10 µM; 0.03% of 200,000 active;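 active = activation of at least 50% relative to the plate's high and low controls in the primary single-dose screen; inactive = activation below 50%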;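 also: compound incubated with DTT at 0.8 mM final as the reducing agent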
Lmaj promast: reduces viability of Leishmania major promastigotes | resazurin fluorescence viability | inhibition, % at 10 µM | AID 1063 | 9% of 200,000 active; in the data active = inhibition above about 50%;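 also: promastigotes grown with compound for 44 hours at 28 °C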
MPTP block: permeability transition pore inhibition; inhibition, % at 10 µM; AID 602449; 1.4% of 360,000 active; isolated mouse mitochondria, Ca2+ swelling absorbance, 30 min;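 active = inhibition of 50% or more, scaled per plate between neutral and stimulator controls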;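 also: 0% = DMSO wells given calcium and 100% = 1 mM EGTA wells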
Hep lipid drop: modulators of hepatic lipid droplet formation; AID 1656; AML12 mouse hepatocytes, oleate lipid droplets, BODIPY imaging; inhibition, % at 6.5 µM; 0.4% of 240,000 active;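 active = lipid droplet intensity inhibited by at least 50%, with more than 500 cells counted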
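Assay system: AML12 hepatocytes (mouse) / Also added: 100 µM oleic acid challenge / Times: overnight treatment with compound plus oleate / Detection: high-content imaging of BODIPY-stained droplets and DAPI nuclei / Evaluation: % inhibition of lipid droplet signal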
T cruzi inh: T. cruzi replication inhibition. 1.4% of 300,000 active. inhibition, % (no concentration beside the values). T. cruzi beta-gal in NIH3T3, luminescence, 90 h;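 active = mean inhibition across valid replicates above about 55%, limit read from the data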;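 also: signal also drops with host cell toxicity which is not excluded here; 0% = plate median of DMSO wells and 100% = zero luminescence signal; higher percent means less beta-gal luminescence so fewer parasites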
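System: Mouse NIH/3T3 fibroblasts infected with β-gal-expressing T. cruzi Tulahuen C4 | Quantity: NIH/3T3 cells, 5,000 per well | Reagent: 5000 reporter trypomastigotes per well | Dosing: Compound pinned at 50 nL/well, DMSO | Schedule: 3 h host attachment, then at least 90 h co-culture | Detection: GalScreen luminescence, 60 min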
Active calls of the source: *.

How did Cc1ccc(CNC(=O)CCc2ccc(S(=O)(=O)NC3CCCCC3)cc2)cc1 do in these assays?
Redox H2O2 prof: 0.2; Lmaj promast: 72.8*; MPTP block: -1.9; Hep lipid drop: -0.4; T cruzi inh: -4.8

What do the screens show for `COC(=O)c1cc(=O)n(Cc2ccc3c(c2)OCO3)c(=Nc2ccc(F)c(Cl)c2)s1`?
Redox H2O2 prof: -1.3; Lmaj promast: 100.2*; MPTP block: 3.2; T cruzi inh: 43.8

Results for CC(C)(C)NCCOc1ccc(Br)cc1 ?
Redox H2O2 prof: 0.1; Lmaj promast: 95.2*; MPTP block: -3.8; Hep lipid drop: 21.0; T cruzi inh: 11.2

How did COc1ccc(C(=O)On2c(-c3ccc(Br)cc3)nc3ccccc3c2=O)cc1 do in these assays?
Redox H2O2 prof: 0.4; Lmaj promast: -7.7; MPTP block: 8.9; Hep lipid drop: 2.6; T cruzi inh: -17.7

Results for O=C(NC1CCCC1)C(C1CC1)n1c(-c2cc3ccccc3[nH]2)nc2ccccc21 (stereo unspecified) ?
MPTP block: -0.6

What do the screens show for `Cc1cc(NC(=O)CSc2ccc(-c3ccc(F)cc3)nn2)no1`?
Redox H2O2 prof: 0.1; Lmaj promast: 9.4; MPTP block: -1.5; Hep lipid drop: -4.5; T cruzi inh: -2.8

Results for Cc1ccc[n+](C(C)C(=O)c2ccc(-c3ccccc3)cc2)c1 (stereo unspecified) ?
Redox H2O2 prof: -0.1; Lmaj promast: 98.1*; MPTP block: -2.3; Hep lipid drop: -16.5; T cruzi inh: 1.6

What do the screens show for `COc1cc(C)ccc1OCc1cc(C(=O)N2CCC(c3ccc(F)cc3)C2)no1` (stereo unspecified)?
MPTP block: 1.9; Hep lipid drop: -36.8; T cruzi inh: 40.9

Results for O=C(NCCc1c[nH]c2ccccc12)C(=O)NCC(c1ccco1)N1CCN(c2ccc(F)cc2)CC1 (stereo unspecified) ?
Redox H2O2 prof: 0.7; Lmaj promast: -3.4; MPTP block: -5.7; Hep lipid drop: -10.2; T cruzi inh: 1.2

What do the screens show for `COc1ccccc1CNCC(O)(c1ccc(F)cc1)c1ccc(F)cc1`?
MPTP block: 0.9; Hep lipid drop: -0.8; T cruzi inh: 31.4

What do the screens show for `COc1ccc(OCC(=O)Nc2ccc(NC(=O)c3cccs3)c(OC)c2)cc1`?
Redox H2O2 prof: -1.3; Lmaj promast: 2.4; MPTP block: 0.0; Hep lipid drop: 3.2; T cruzi inh: 20.3

What do the screens show for `COc1ccc(C[C@H]2CN3C(=NC[C@@H]3Cc3ccccc3)N2CCNC(=O)c2ccc(C)c(Br)c2)cc1`?
Redox H2O2 prof: -0.2; Lmaj promast: 95.2*; MPTP block: -0.7; Hep lipid drop: -24.1; T cruzi inh: 47.9

What do the screens show for `O=C1C(C2=C(O)c3ccccc3C2=O)=Nc2ccccc21`?
Redox H2O2 prof: 0.3; Lmaj promast: 99.6*; MPTP block: 10.8; T cruzi inh: -16.2

Results for COc1c(Cl)cc(Cl)cc1C(=O)Nc1ccc(NC(=O)c2cccs2)cc1 ?
Redox H2O2 prof: 2.3; Lmaj promast: -0.4; MPTP block: 0.2; T cruzi inh: 58.0*

How did O=C(c1cccnc1)N1N=C(c2cccs2)CC1c1ccc(F)cc1 (stereo unspecified) do in these assays?
Redox H2O2 prof: -0.4; Lmaj promast: 22.9; MPTP block: 1.4; Hep lipid drop: 1.2; T cruzi inh: 11.9

What do the screens show for `CCCS(=O)(=O)NC(=O)C1(C)CCN(C(=O)COc2ccc(Cl)cc2Cl)C1` (stereo unspecified)?
MPTP block: 0.0

How did C=CCC[C@@H](CCCCC)OC(=O)/C=C/[C@@H](O)[C@H](O)C[C@@H](O)CC=C do in these assays?
MPTP block: 1.2

How did COCOc1ccc(C2CC(=O)c3c(OCOC)cc(OCOC)cc3O2)cc1 (stereo unspecified) do in these assays?
MPTP block: -1.6; T cruzi inh: 2.8

Results for O=C(Nc1ccc2nc(-c3ccccn3)[nH]c2c1)C1CCCCC1 ?
Redox H2O2 prof: 2.2; Lmaj promast: 100.5*; MPTP block: 0.4; Hep lipid drop: 19.7; T cruzi inh: -8.2

What do the screens show for `Cc1nn2c(-c3cccc(NC(=O)c4ccco4)c3)nnc2c2ccccc12`?
Redox H2O2 prof: -0.7; Lmaj promast: 100.6*; MPTP block: 1.8; Hep lipid drop: 8.0; T cruzi inh: 10.6

Results for Cc1cc(C)c2[nH]c(=O)c(CN(Cc3cccnc3)C(=S)NCCCN(C)C)cc2c1 ?
Redox H2O2 prof: -0.2; Lmaj promast: 1.1; MPTP block: 0.2; Hep lipid drop: 0.5; T cruzi inh: 13.5

Results for Cc1ccc(S(=O)(=O)Oc2cc(N)c3c(n2)CCC3)cc1 ?
MPTP block: 0.3; Hep lipid drop: 4.0; T cruzi inh: -5.2

What do the screens show for `O=C(c1cc(N2C(=O)C3C4CCC(C4)C3C2=O)ccc1Cl)N1CCN(c2ccccc2F)CC1` (stereo unspecified)?
Redox H2O2 prof: 0.4; Lmaj promast: 75.1*; MPTP block: 1.7; Hep lipid drop: -21.2; T cruzi inh: 6.2

How did COc1ccc(N=Nc2ccc3ccccc3c2)c(O)c1 do in these assays?
MPTP block: 2.1; Hep lipid drop: 22.5; T cruzi inh: -8.6

Assay outcomes from PubChem.
